Experimental data of several laboratories.
Target: Serine/threonine-protein kinase PRP4 homolog (PRPF4B, Homo sapiens, UniProt Q13523)

Structure (SMILES)	test	setting	endpoint	value
c1ccc(CNc2nc(N3CCOc4ccccc43)nc3c2CCCC3)cc1	target engagement in cells, inhibitor, chemoproteomics	20 mM	inhibition	-6.7%
Cc1ccc(C(=O)Nc2ccc(CN3CCN(C)CC3)c(C(F)(F)F)c2)cc1C#Cc1cnc2cccnn12	enzyme activity, inhibitor	23.5 nM	remaining activity	91%
CC(=O)c1c(NS(C)(=O)=O)c2cc(-c3ccc(Cl)cc3)c(-c3ccc(Cl)cc3Cl)nc2n(C)c1=O	cell-free assay, competition with immobilised ligand	1 µM	remaining binding	83%
Nc1ncnc2occ(-c3ccc(NC(=O)Nc4cc(C(F)(F)F)ccc4F)cc3)c12	cell-free assay, inhibitor	20 µM	remaining signal	100%
CCCCNc1ncc2c(-c3ccc(F)cc3)nn(C[C@H]3CC[C@H](N)CC3)c2n1	target engagement in cells, inhibitor, chemoproteomics	20 mM	inhibition	-1.2%
COc1ccc2c(O[C@@H]3C[C@H]4C(=O)N[C@]5(C(=O)O)CC5/C=C\CCCCC[C@H](NC(=O)OC5CCCC5)C(=O)N4C3)cc(-c3csc(NC(=O)C(C)C)n3)nc2c1C (some centres unmarked)	cell-free assay, competition with immobilised ligand	1 µM	remaining binding	93%
CN1CC(Oc2cnc(C#N)cc2-c2ccn3nc(NC(=O)C4CC4)cc3c2)C1	enzyme activity, inhibitor	1 µM	inhibition	3%
Cc1ccc(C(=O)NCc2ccsc2)cc1C#Cc1cn(C(C)C)c2ncnc(N)c12	enzyme activity, inhibitor	1 µM	activity vs control	114%
